These results are taken from paper PMC3731570 (Cell Research, 2013).

Data set [1] has as its system Arabidopsis seeds (Col-0 and pyr1;pyl1;pyl4). The data set can be described thus: Seed germination assay. The data set is classed as in vivo, Arabidopsis thaliana. Conditions: 1 μM. The method in brief:
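Col-0 and pyr1;pyl1;pyl4 seeds were stratified 4 days, then sown on half-strength MS (1% sucrose) containing 1 µM test compound or (+)-ABA; DMSO control. Plates were kept at 22 °C under long day, 15 seeds per plate and 4 plates per chemical. Germination was defined as expanded green cotyledons and counted 4 days after triple-mutant germination; mean ± SD.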

Data set [2] relates to reconstructed ABA signaling pathway (PYR1+HAB1+SnRK2.6+ABF2), RD29b-luciferase reporter. The data set can be described thus: Protoplast transactivation assay. In kind it is cell-based, Arabidopsis thaliana. Conditions: snrk2.2/2.3/2.6 protoplasts transfected with PYR1, HAB1, SnRK2.6, ABF2; 5 μM AM1. The method in brief: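 Protoplasts came from 4-week-old pRD29b-LUC plants (snrk2.2/2.3/2.6 background) grown on soil pellets under 8-h light/16-h dark. They were transfected with PYR1, HAB1, SnRK2.6 and ABF2, or the same set without PYR1. Cells were treated with 5 µM test compound; DMSO control. RD29b-driven luciferase was measured.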

The subject of data set [3] is Arabidopsis seedlings transcriptome. The data set can be described thus: RNA-seq transcriptome profiling of seedlings. In kind it is in vivo, Arabidopsis thaliana. Conditions: 50 μM, FDR < 0.05. The method, boiled down: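 Ten-day-old Col-0 seedlings on half-strength MS were exposed for 6 h to 50 µM test compound or (+)-ABA, or 0.05% DMSO. Duplicate biological replicates were sequenced on Illumina HiSeq2000 (10 M reads/sample, mean length >49 bp). Fold-change versus DMSO was log2-transformed; Spearman correlations were computed between samples. Differential genes were called by SAM analysis.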

The subject of data set [4] is Col-0 plants rosette leaves. The data set can be described thus: Water loss. In kind it is in vivo, Arabidopsis thaliana. As to conditions: one-month-old Col-0 plants, 50 μM spray, compared with DMSO. The method, boiled down: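 Well-watered 4-week-old Col-0 plants on soil (8-h light/16-h dark) were sprayed with 50 µM test compound plus 0.02% Tween-20; DMSO control. Plants were returned to the chamber for 3 h. Equal-sized rosette leaves were then detached and weighed in air every 5 min for the first hour and every 10 min for the second. Loss is expressed as % of initial fresh weight; n = 4, standard error.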

Data set [5] is described as follows: Stability measurement under UV light. In kind it is physicochemical. As to conditions: water exposed to UV light (8 W). The method in brief:
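Test compound and ABA, each 100 µM in pure water, were exposed in aliquots to an 8 W UV lamp in a safety hood. Aliquots were withdrawn at set time points for LC-MS. Amounts were quantified from peak areas, and half-life was calculated from peak disappearance.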

Data set [6] deals with HAB1 PP2C with PYR/PYL receptors. Briefly: HAB1 phosphatase activity assay. The data set is classed as biochemical, Arabidopsis thaliana. As to conditions: 10 μM; PYR1 and PYL1-10.
Data set [7] has as its system ABA-induced stress-related genes. Briefly: Quantitative RT-PCR of ABA-induced genes in seedlings. The data set is classed as in vivo, Arabidopsis thaliana. As to conditions: 50 μM, 6 h.

Usually half-life stands for the time in which the quantity being followed falls by half. Low readings indicate fast loss, high ones slow loss. As for `CC1=CC(=O)CC(C)(C)[C@@]1(O)/C=C/C(C)=C\C(=O)O` [ABA, Abscisic acid], the “inhibition of seed germination” value is on record as “completely abolished” in data set [1] (pyr1/pyl1/pyl4 triple mutant) and “inhibit germination” in data set [1] (wild-type Col-0 seeds). Also, the “activation of RD29b-luciferase reporter” value in data set [2] is “efficiently activate”. The “number of genes induced (up- or down-regulated) vs DMSO” value in data set [3] is on record as 4 529 genes. Besides, the “water loss of rosette leaves” value in data set [4] is given as “decreased”. Besides, in data set [5], the half-life at 100 μM amounted to 24 min. The “receptor-mediated inhibition of HAB1 PP2C activity” value in data set [6] is reported as “inhibited by all receptor subtypes tested”. Moreover, the “activation of six ABA-inducible genes” value is “much reduced, but remained inducible” in data set [7] (pyr1/pyl1/pyl4 triple mutant plants) and “dramatically activated” in data set [7] (wild-type plants).
